Published values from different studies.
Target: Ephrin type-A receptor 3 (EPHA3, Homo sapiens, UniProt P29320)
Sequence (P29320 21-983, as in one of the studies): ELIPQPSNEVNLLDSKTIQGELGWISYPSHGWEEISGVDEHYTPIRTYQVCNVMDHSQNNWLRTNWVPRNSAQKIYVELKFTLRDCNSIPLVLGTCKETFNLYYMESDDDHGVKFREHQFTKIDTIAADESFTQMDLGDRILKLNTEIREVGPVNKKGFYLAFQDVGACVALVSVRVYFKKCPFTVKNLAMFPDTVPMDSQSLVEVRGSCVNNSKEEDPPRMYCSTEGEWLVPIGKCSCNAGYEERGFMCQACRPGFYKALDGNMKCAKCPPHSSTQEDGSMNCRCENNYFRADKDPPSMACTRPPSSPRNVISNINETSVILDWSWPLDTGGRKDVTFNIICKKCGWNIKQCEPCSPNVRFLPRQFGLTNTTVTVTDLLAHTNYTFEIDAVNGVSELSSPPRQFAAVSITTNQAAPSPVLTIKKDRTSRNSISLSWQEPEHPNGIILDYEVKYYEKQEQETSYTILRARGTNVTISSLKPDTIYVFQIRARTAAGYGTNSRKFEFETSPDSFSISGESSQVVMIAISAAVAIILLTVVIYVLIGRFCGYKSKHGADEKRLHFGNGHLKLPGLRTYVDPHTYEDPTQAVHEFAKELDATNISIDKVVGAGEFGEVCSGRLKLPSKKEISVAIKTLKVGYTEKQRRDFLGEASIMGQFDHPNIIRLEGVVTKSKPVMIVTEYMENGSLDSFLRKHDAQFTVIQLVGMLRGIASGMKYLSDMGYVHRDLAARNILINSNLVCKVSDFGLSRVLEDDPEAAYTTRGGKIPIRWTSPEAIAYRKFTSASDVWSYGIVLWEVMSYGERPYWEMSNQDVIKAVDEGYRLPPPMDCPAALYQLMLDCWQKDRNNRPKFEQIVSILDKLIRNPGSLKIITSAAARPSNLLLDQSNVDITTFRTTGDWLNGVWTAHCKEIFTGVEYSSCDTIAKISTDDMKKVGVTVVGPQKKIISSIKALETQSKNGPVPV

Compound	effect on	technique	concentration	remaining binding [%]
COc1ncc2cc3ccccc3nc2c1C#N	cell-free assay	competition with immobilised ligand	5 µM	96
Cc1nc(C2CCN(C(=O)c3ccc(OC(F)(F)F)cc3N)CC2)c2ncc(N3CCN(C)CC3)cc2n1	cell-free assay	competition with immobilised ligand	1 µM	92
c1cncc(-c2cccc(Nc3nccc(NC4CCCCC4)n3)c2)c1	binding	competition with immobilised ligand	10 µM	68
COc1cnc(Nc2cccc(S(N)(=O)=O)c2)nc1N1CCN(c2ccccc2)C(=O)C1	binding	competition with immobilised ligand	1 µM	98
O=C(c1ccc(Nc2ncc(Cl)c(-c3ccc(Cl)s3)n2)cc1)N1CCC(N2CCCC2)CC1	binding	competition with immobilised ligand	1 µM	68
C[C@@H](c1ccc(-n2cnc3c(N)ncnc32)cc1)N1CCc2nn(C)c(Cc3ccccc3)c2C1=O	binding	competition with immobilised ligand	0.1 µM	83
O=C(NCC1CCOCC1)c1n[nH]cc1NC(=O)c1c(F)cccc1F	binding	competition with immobilised ligand	1 µM	82
CN(C)c1nccc(-c2cnc3ncccn23)n1	binding	–	1 µM	100
O=C(c1ccc(Nc2nccc(-c3cc4ccccc4s3)n2)cc1)N1CCC(N2CCCC2)CC1	binding	competition with immobilised ligand	1 µM	94
CC(=O)N1CCC(c2ccc(C(=O)NC3=NCCN3)cc2C(F)(F)F)CC1	cell-free assay	competition with immobilised ligand	1 µM	95
C[C@H]1CCN(c2nccc(-c3cnn4ncccc34)n2)C1	binding	–	1 µM	100
Nc1ncc2c(n1)-c1c([nH]c3ccc(C#CC4CC4)cc13)CCCC2	binding	competition with immobilised ligand	1 µM	100
CN(C)c1ncc(F)c(-c2cnn3ncccc23)n1	binding	–	1 µM	100
Cc1cc(NC(=O)c2cccc(S(F)(F)(F)(F)F)c2)cc(-n2ccn3nc(-c4cccnc4)cc23)c1	cell-free assay	competition with immobilised ligand	1 µM	100
CNC(=O)[C@@H]1CC[C@@H](n2c(-c3ccc4cnccc4c3)nc3ccc(C(=O)NCc4cccc(C(N)=O)c4)cc32)C1	binding	competition with immobilised ligand	1 µM	96
Cn1nc(C(=O)NCc2ccc(C(=O)O)cc2)cc1-c1ccc2[nH]ccc2c1	cell-free assay	competition with immobilised ligand	0.1 µM	89
c1cnn2ncc(-c3ccnc(N4CCC45COC5)n3)c2c1	binding	–	1 µM	68
C[C@H](c1ccnc(Nc2nc3ccc(-c4cc(N(C)C)ncn4)cc3[nH]2)c1)N1CCN(C(=O)CC(F)(F)F)CC1	cell-free assay	competition with immobilised ligand	0.1 µM	100
CN(C)c1nccc(-c2cnn3ncccc23)n1	binding	–	1 µM	90
CCS(=O)(=O)c1cc2cc(C[C@](O)(CC(C)(C)c3ccc(F)cc3C(N)=O)C(F)(F)F)[nH]c2cn1	cell-free assay	competition with immobilised ligand	1 µM	95
N[C@H]1CCN(c2nccc(-c3cnn4ncccc34)n2)C1	binding	–	1 µM	98
